Activity calls are given as the source filed them. No cut-off for these calls is given here.
Columns and labels:
[1] = Inhibition of NF-kappaB activation in human K562 cells; format: cell-based
Outline: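 K562 cells electroporated with 5 µg each of a 5× NF-κB-site firefly luciferase reporter and a Renilla phRG-TK plasmid per 2.5 × 10⁶ cells. After 24 h they were resuspended at 1 × 10⁶/ml in RPMI 1640 with 0.1% FCS. Cells were then incubated 30 min before a concentration series was added. Read-out by dual luciferase; IC₅₀ reported.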

MDA-MB-231 [2] = test: Cytotoxicity against human MDA-MB-231 cells after 5 days by SRB assay; details: MDA-MB-231, 5 days
MDA-MB-231 [3] = test: Induction of apoptosis in human MDA-MB-231 cells assessed as increase in number of apoptotic cells at 2 to 3 uM after 18 hrs by FACScalibur flow cytometry; format: functional
SK-BR-3 = test: Cytotoxicity against human SKBR3 cells after 5 days by SRB assay; details: SK-BR-3, 5 days
MDA-MB-468 = test: Cytotoxicity against human MDA-MB-468 cells after 5 days by SRB assay; details: MDA-MB-468, 5 days
MDA-MB-231 [4] = test: Induction of apoptosis in human MDA-MB-231 cells assessed as increase in number of apoptotic cells at 2 to 3 uM after 36 hrs by FACScalibur flow cytometry; format: functional
MDA-MB-231 [5] = test: Induction of apoptosis in human MDA-MB-231 cells assessed as increase in number of apoptotic cells at 2 uM by FACScalibur flow cytometry; format: functional, cell-based
Outline: (§1)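 Cells seeded at 2 × 10⁵/well in DMEM/HamF12 with 5% FBS and antibiotics, then treated for 12, 18, 24 or 36 h against a 0.1% DMSO vehicle. Staining was Annexin-V-FLUOS/propidium iodide, read by flow cytometry, as apoptotic cells % of total. Mean ± SEM from three independent experiments in triplicate, two-way ANOVA with Bonferroni post-test.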

MDA-MB-231 [6] = test: Induction of apoptosis in human MDA-MB-231 cells assessed as increase in number of apoptotic cells at 1 uM by FACScalibur flow cytometry; format: functional, cell-based; outline: as §1

IC50 [1] [µM] | SMILES | EC50 (MDA-MB-231 [2]) [µM] | further results
47 | CN1C/C(=C\c2nccn2C)C(=O)/C(=C/c2nccn2C)C1 | > 30 | –
> 200 | Cn1cccc1/C=C1\CCC/C(=C\c2cccn2C)C1=O | > 30 | –
> 200 | COc1ccc(OC)c(/C=C2\CCC/C(=C\c3cc(OC)ccc3OC)C2=O)c1 | > 10 | –
2.5 | O=C1/C(=C/c2cccnc2)CCC/C1=C\c1cccnc1 | 1.5 | Activity (MDA-MB-231 [3]): <20%
> 200 | O=C1/C(=C/c2cccs2)CCC/C1=C\c1cccs1 [TENYLIDONE] | > 30 | –
15 | COc1cc(/C=C/C(=O)CC(=O)/C=C/c2ccc(O)c(OC)c2)ccc1O [CURCUMIN] | 7.6 | IC50 (SK-BR-3): 2.4 µM; EC50 (MDA-MB-468): 9.7 µM
10 | COc1cc(/C=C2\CCC/C(=C\c3ccc(O)c(OC)c3)C2=O)ccc1O [CYCLOVALONE] | 2.6 | –
34 | O=C1/C(=C/c2cccnc2)CC/C1=C\c1cccnc1 | 8.6 | –
2.5 | O=C1/C(=C/c2ccncc2)CCC/C1=C\c1ccncc1 | 1.1 | IC50 (SK-BR-3): 0.2 µM; Activity (MDA-MB-231 [3]): <20%; Activity (MDA-MB-231 [4]): 40%; EC50 (MDA-MB-468): 1.9 µM
1 | CN1C/C(=C\c2ccncc2)C(=O)/C(=C/c2ccncc2)C1 | 0.8 | IC50 (SK-BR-3): 0.6 µM; Activity (MDA-MB-231 [5]): Active; EC50 (MDA-MB-468): 0.5 µM
> 200 | CN1C/C(=C\c2cccs2)C(=O)/C(=C/c2cccs2)C1 | > 30 | –
0.9 | COc1cc(/C=C2\CN(C)C/C(=C\c3cc(OC)c(OC)c(OC)c3)C2=O)cc(OC)c1OC | 0.3 | Activity (MDA-MB-231 [6]): Active; IC50 (SK-BR-3): 0.4 µM; EC50 (MDA-MB-468): 0.3 µM
0.8 | CN1C/C(=C\c2cccnc2)C(=O)/C(=C/c2cccnc2)C1 | 2.1 | –
48 | Cn1ccnc1/C=C1\CCC/C(=C\c2nccn2C)C1=O | 1.9 | –
6.3 | COc1ccc(OC)c(/C=C2\CN(C)C/C(=C\c3cc(OC)ccc3OC)C2=O)c1 | 1.1 | IC50 (SK-BR-3): 1.1 µM; EC50 (MDA-MB-468): 1.1 µM
2.2 | O=C1/C(=C/c2ccnc(F)c2)CCC/C1=C\c1ccnc(F)c1 | 3.3 | –
– | COc1cc(/C=C2\CCC/C(=C\c3cc(OC)c(OC)c(OC)c3)C2=O)cc(OC)c1OC | > 30 | –
4 | COc1cc(F)c(/C=C2\CN(C)C/C(=C\c3cc(OC)c(OC)cc3F)C2=O)cc1OC | 3.8 | –
3.8 | O=C1/C(=C/c2cccnc2F)CCC/C1=C\c1cccnc1F | 3.2 | –

SMILES | IC50 [1] [µM] | EC50 (MDA-MB-231 [2]) [µM] | further results
CN1C2CCC1/C(=C\c1ccncc1)C(=O)/C2=C/c1ccncc1 | 1.5 | 1.1 | IC50 (SK-BR-3): 0.7 µM; EC50 (MDA-MB-468): 0.6 µM
CN1C2CCC1/C(=C\c1cccnc1)C(=O)/C2=C/c1cccnc1 | 4 | 12.9 | –
COc1cc(/C=C2/C(=O)/C(=C/c3cc(OC)c(OC)c(OC)c3)C3CCC2N3C)cc(OC)c1OC | > 200 | > 30 | –
